Compound activity (PubChem BioAssay)
Sampled rows, rich in hits. Any-hit rate of the full collection: about 4.6%.
FAS TE block = FAS thioesterase (human) inhibition | AID 602261 | recombinant FAS-TE, OMFH fluorogenic substrate, fluorescence endpoint | inhibition, % at 15 µM | 360,000 compounds, 0.67% hits;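 active = compounds whose normalised, plate-corrected inhibition of enzyme fluorescence in the single-dose primary screen is 50% or more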;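 note: 0% = DMSO with enzyme and 100% = substrate without enzyme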
HDAC3 inhib = human HDAC3 inhibition; O15379; recombinant HDAC3, fluorogenic peptide/trypsin coupled, fluorescence; inhibition, % at 8.3 µM; 320,000 compounds, 0.15% hits; in the data active = inhibition above about 26%, passing the limit was not always enough; inconclusive = no clear call, values can overlap the other calls
PfM18AAP inh = PfM18AAP enzyme inhibition; recombinant PfM18AAP, H-Glu-NHMec fluorogenic cleavage; inhibition, % at 7.35 µM; 290,000 compounds, 1.2% hits; AID 1822;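 active = inhibition above the campaign mean inhibition over all tested compounds plus 3 SD, cut at about 28% in these data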;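 note: 0% = plate median of test compound wells and 100% = 2 mM ZnCl2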
UCH37 DUB inh = inhibitors of human deubiquitinating enzyme UCH37; Q9Y5K5; purified proteasome/UCH37, Ub-AMC cleavage fluorescence; inhibition, % (concentration not given with the values); 330,000 compounds, 0.33% hits; AID 588478;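 active = mean inhibition over replicate wells above about 20%, limit read from the data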;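 note: 0% = compound-free wells with enzyme and 100% = wells lacking proteasome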
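Material: Human UCH37 enzyme supplied as purified proteasome complex | Schedule: 30 min preincubation with enzyme, 25 min cleavage at room temperature | Detection: AMC fluorescence 355/460 nm | Measure: % inhibition of Ub-AMC cleavage fluorescence | Controls: Wells without proteasome as full block, compound-free enzyme plus substrate as uninhibited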
Rtt109 HAT inh = blocks Candida albicans Rtt109/Vps75 acetyltransferase activity; Q5AAJ8; purified Rtt109/Vps75, ThioGlo CoA-SH fluorescence, 4 h; inhibition, % at 34.9 µM; 330,000 compounds, 0.16% hits; AID 540336;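 active = inhibition of at least 50% in every replicate; inconclusive = best replicate reaches 50% inhibition but some replicates fall short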
ALR H2O2 inh = human ALR oxidase inhibition via reduced H2O2; P55789; inhibition, % (test concentration not listed); AID 485317; purified ALR, DTT oxidation, H2O2 HRP-luminol luminescence; 290,000 compounds, 3.8% hits;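 active = mean replicate inhibition above about 79%, with every replicate also reaching it, limit read from the data; inconclusive = only one of the two criteria met; inactive = mean below limit and not every replicate reaching it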
An asterisk follows results filed as active.

What do the screens show for `COc1ccc(Nc2nc(NCC3CCCO3)c3ccccc3n2)c(OC)c1` (stereo unspecified)?
FAS TE block: 4; HDAC3 inhib: 2; PfM18AAP inh: -8; UCH37 DUB inh: -6; Rtt109 HAT inh: 14; ALR H2O2 inh: 98*

Results for Clc1nc(-c2cccnc2)nc2scc(-c3ccccc3)c12 ?
FAS TE block: 28; HDAC3 inhib: -6; PfM18AAP inh: 3; UCH37 DUB inh: 0; Rtt109 HAT inh: 21; ALR H2O2 inh: 97*

What do the screens show for `O=C(NN=Cc1ccccn1)c1cc(-c2ccc(Br)s2)[nH]n1`?
UCH37 DUB inh: 3

Results for COc1ccccc1Nc1c2c(nc3ccccc13)CCC2 ?
FAS TE block: -3; HDAC3 inhib: -2; PfM18AAP inh: 5; UCH37 DUB inh: 7; Rtt109 HAT inh: -3; ALR H2O2 inh: 99*

Results for CC(=NNC(=O)NC1CCCCC1)c1ccc(Cl)s1 ?
UCH37 DUB inh: 0

Results for Cc1ccccc1C=NN1C(=O)CSC1=S ?
UCH37 DUB inh: 10

How did Cc1[nH]n(-c2ccccc2)c(=O)c1C=Nc1ccc(S(=O)(=O)N=C(N)N)cc1 do in these assays?
FAS TE block: -2; PfM18AAP inh: 1; UCH37 DUB inh: 10; Rtt109 HAT inh: 2; ALR H2O2 inh: 0

What do the screens show for `O=C(O)CCS(=O)(=O)c1nc(-c2cccs2)cc(C(F)(F)F)n1`?
FAS TE block: 0; HDAC3 inhib: -12; PfM18AAP inh: -83; UCH37 DUB inh: 1; Rtt109 HAT inh: 9; ALR H2O2 inh: 97*

How did CC(=NNc1ccc(S(N)(=O)=O)cc1[N+](=O)[O-])c1ccc2c(c1)OCO2 do in these assays?
UCH37 DUB inh: 5

How did COc1cccc(N2C(=O)CC(N3CCc4ccccc43)C2=O)c1 (stereo unspecified) do in these assays?
FAS TE block: 4; HDAC3 inhib: -4; PfM18AAP inh: -2; UCH37 DUB inh: 1; Rtt109 HAT inh: 7; ALR H2O2 inh: 90*

How did COc1ccc(-c2nc(CS(=O)CC(=O)NCc3ccc4c(c3)OCO4)c(C)o2)cc1OC (stereo unspecified) do in these assays?
FAS TE block: -5; HDAC3 inhib: 0; PfM18AAP inh: -1; UCH37 DUB inh: 3; Rtt109 HAT inh: 5; ALR H2O2 inh: 99*

Results for COc1cc(OC)c(C2CC(=O)N3CN(C)CSC3=C2C#N)cc1OC (stereo unspecified) ?
FAS TE block: -7; HDAC3 inhib: 31*; PfM18AAP inh: 19; UCH37 DUB inh: 8; Rtt109 HAT inh: -3; ALR H2O2 inh: -18

How did c1ccc2c(Oc3ccc4c(c3)OCO4)nncc2c1 do in these assays?
FAS TE block: -8; HDAC3 inhib: -1; PfM18AAP inh: -2; UCH37 DUB inh: -1; Rtt109 HAT inh: -4; ALR H2O2 inh: -3

What do the screens show for `C[C@@]12CCC=C[C@H]1[C@H](c1ccc(F)c(/C=C/c3ccccc3)c1)N(Cc1ccccc1)C2=O`?
FAS TE block: 29; HDAC3 inhib: 31*; UCH37 DUB inh: 1; Rtt109 HAT inh: 0

What do the screens show for `O=C(NCc1ccc2c(c1)OCO2)C1CC(=O)N(c2ccc(O)cc2)C1` (stereo unspecified)?
FAS TE block: -13; HDAC3 inhib: -3; PfM18AAP inh: -1; UCH37 DUB inh: 1; Rtt109 HAT inh: 12; ALR H2O2 inh: 99*

Results for CCOc1cc(CNCC(O)c2ccccc2)cc(Cl)c1OC (stereo unspecified) ?
FAS TE block: -1; HDAC3 inhib: -5; PfM18AAP inh: -1; UCH37 DUB inh: 1; ALR H2O2 inh: 99*

How did Cc1csc(NN=Cc2cccnc2)n1 do in these assays?
UCH37 DUB inh: 11

How did O=C(NC(CC(=O)N1CCN(c2ccccc2O)CC1)c1ccccc1)c1ccccc1Cl (stereo unspecified) do in these assays?
FAS TE block: -3; HDAC3 inhib: -1; UCH37 DUB inh: 2; Rtt109 HAT inh: 11; ALR H2O2 inh: 99*

How did CC(C)c1ccc(O)c(NC(=O)c2cncc(Br)c2)c1 do in these assays?
FAS TE block: -13; HDAC3 inhib: 5; PfM18AAP inh: 2; UCH37 DUB inh: 1; Rtt109 HAT inh: -6
